Laboratory results as given in publication PMC2852926 (The Journal of Biological Chemistry, 2010).
“Also recorded” adds a separate entry of the source. Where two headings read alike, the source gives them in different places. One block for each molecule: values may come before it.

Tests used:
[1] = system: OM-hydrolyzing activity in human intestinal cytosol; assay type: biochemical
[2] = system: OM-hydrolyzing activity in human liver cytosol; assay type: biochemical
[3] = molecular target: T1, human CMBL (Homo sapiens, UniProt Q96DG6); assay type: biochemical
T1 sequence (Q96DG6 1-245): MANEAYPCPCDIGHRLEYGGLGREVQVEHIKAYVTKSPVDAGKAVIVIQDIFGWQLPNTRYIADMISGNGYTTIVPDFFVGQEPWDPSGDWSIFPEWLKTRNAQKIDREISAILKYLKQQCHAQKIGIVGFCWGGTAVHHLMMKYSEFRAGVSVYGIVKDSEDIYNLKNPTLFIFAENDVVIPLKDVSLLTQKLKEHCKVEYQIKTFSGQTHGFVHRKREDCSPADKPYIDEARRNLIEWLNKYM

[4] = system: OM-hydrolyzing activity in human plasma; test: Effect of esterase inhibitors on OM-hydrolyzing activity in human plasma; assay type: biochemical; details: OM 250 μM, 5 min
Summary of the method: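 Human plasma, diluted to 2.5 mg protein/ml, incubated 5 min with OM substrate (250 μM) plus one esterase inhibitor: BNPP, DFP, PCMB, eserine or PMSF at 1000 μM, or EDTA at 500 μM. Olmesartan formed was quantified by reversed-phase C18 HPLC with UV at 254 nm. Activity was expressed as formation rate. Means of duplicate determinations.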

[5] = molecular target: T1, human CMBL; test: Hydrolysis of medoxomil prodrugs by recombinant CMBL; assay type: in vitro ADME; details: CMBL-transfected mammalian cell lysate, pH 7.4, 37 °C
[6] = Prodrug in portal or circulating blood of rats; assay type: in vivo; details: data not shown
[7] = system: human plasma PON1; details: cited from earlier work
[8] = OM hydrolysis in human liver cytosol, kinetic analysis; assay type: in vitro ADME
Summary of the method: (§1)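 Commercial human liver or intestinal subcellular fractions were incubated in 10 mM potassium phosphate (pH 7.4) at 37 °C with OM at 7.81–1000 μM. Protein was 0.05 mg/ml for liver and intestinal cytosols, 0.5 mg/ml for liver microsomes and 0.25 mg/ml for intestinal microsomes. Olmesartan was measured by C18 HPLC-UV at 254 nm, net of buffer-control hydrolysis. Km and Vmax came from nonlinear least-squares Michaelis–Menten fits of triplicates.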

[9] = OM hydrolysis in human intestinal microsomes, kinetic analysis; assay type: in vitro ADME
Summary of the method: as §1

[10] = system: plasma albumin; details: cited from earlier work
[11] = OM hydrolysis in human liver microsomes, kinetic analysis; assay type: in vitro ADME
Summary of the method: as §1

[12] = OM hydrolysis in human intestinal cytosol, kinetic analysis; assay type: in vitro ADME
Summary of the method: as §1

[13] = molecular target: T1, human CMBL; test: Hydrolysis of typical esterase substrates by recombinant CMBL; assay type: biochemical; details: substrate 1 mM, CMBL-transfected cell lysate 0.05 mg protein/ml
[14] = molecular target: T1, human CMBL; test: Ulifloxacin formation from prulifloxacin by recombinant CMBL; assay type: in vitro ADME; details: HEPES pH 7.4, 37 °C, CMBL-transfected mammalian cell lysate

Compound: O=[N+]([O-])c1ccc(OP(=O)(O)Oc2ccc([N+](=O)[O-])cc2)cc1 [BNPP, Bis-p-nitrophenylphosphate]
Inhibition of OM-hydrolyzing activity [1]: partially inhibited
Inhibition of OM-hydrolyzing activity [2]: partially inhibited
Inhibition of OM-hydrolyzing activity [3]: ~50%

Inhibition of OM-hydrolyzing activity ([4]; inhibitor 500 μM): almost completely inhibited
Inhibition of OM-hydrolyzing activity [3]: no inhibition
Compound: O=C(O)CN(CCN(CC(=O)O)CC(=O)O)CC(=O)O [EDTA]
Inhibition of OM-hydrolyzing activity [1]: not inhibited
Inhibition of OM-hydrolyzing activity [2]: not inhibited

Hydrolysis by recombinant CMBL [5]: readily hydrolyzed
Compound: Cc1oc(=O)oc1COC(=O)C1=C([C@H]2CCCO2)S[C@@H]2[C@@H]([C@@H](C)O)C(=O)N12 [Faropenem medoxomil]

Hydrolysis by recombinant CMBL [5]: readily hydrolyzed
Compound: Cc1oc(=O)oc1COC(=O)[C@@H]1N2C(=O)[C@@H](NC(=O)[C@H](N)c3ccccc3)[C@H]2SC1(C)C [Lenampicillin]

Prodrug detected in portal or circulating blood [6]: no prodrug was detected
Km ([8]; human, liver cytosol, pH 7.4): 160 ± 19 µM
Km ([9]; human, intestinal microsomes, pH 7.4): 236 ± 10 µM
Km ([11]; human, liver microsomes, pH 7.4): 481 ± 23 µM
Km ([12]; human, intestinal cytosol, pH 7.4): 193 ± 24 µM
Compound: CCCc1nc(C(C)(C)O)c(C(=O)OCc2oc(=O)oc2C)n1Cc1ccc(-c2ccccc2-c2nnn[nH]2)cc1 [Olmesartan medoxomil]
Hydrolysis by PON1 ([7]; listed as OM): capable of hydrolyzing; also recorded: hydrolyze
Vmax ([8]; Liver cytosol, mean ± S.E.): 19.7 ± 0.8 nmol/min/mg protein
Vmax ([9]; Intestinal microsomes, mean ± S.E.): 6.76 ± 0.11 nmol/min/mg protein
Hydrolysis by plasma albumin [10]: capable of hydrolyzing
Vmax ([11]; Liver microsomes, mean ± S.E.): 15.0 ± 0.3 nmol/min/mg protein
Vmax ([12]; Intestinal cytosol, mean ± S.E.): 45.1 ± 2.0 nmol/min/mg protein

Compound: O=C(O)c1cc[c]([Hg][Cl])cc1 [PCMB, p-chloromercuribenzoate]
Inhibition of OM-hydrolyzing activity [1]: strongly inhibited
Inhibition of OM-hydrolyzing activity [2]: strongly inhibited
Inhibition of OM-hydrolyzing activity ([4]; inhibitor 1000 μM): almost completely inhibited
Inhibition of OM-hydrolyzing activity [3]: almost completely inhibited

Compound: O=S(=O)(F)Cc1ccccc1 [PMSF, Phenylmethylsulfonyl fluoride]
Inhibition of OM-hydrolyzing activity [1]: not inhibited
Inhibition of OM-hydrolyzing activity [2]: not inhibited
Inhibition of OM-hydrolyzing activity [3]: no inhibition

Compound: CC(=O)SCC[N+](C)(C)C.[I-] [acetylthiocholine iodide]
Hydrolysis by recombinant CMBL [13]: does not hydrolyze

Compound: CNC(=O)Oc1ccc2c(c1)[C@]1(C)CCN(C)[C@@H]1N2C [eserine]
Inhibition of OM-hydrolyzing activity [1]: not inhibited
Inhibition of OM-hydrolyzing activity [2]: not inhibited
Inhibition of OM-hydrolyzing activity [3]: no inhibition

Compound: CC(=O)Oc1ccc([N+](=O)[O-])cc1 [p-nitrophenyl acetate]
Hydrolysis by recombinant CMBL [13]: does not hydrolyze

Compound: CC(=O)Oc1ccccc1 [phenyl acetate]
Hydrolysis by recombinant CMBL [13]: does not hydrolyze

Compound: Cc1oc(=O)oc1CN1CCN(c2cc3c(cc2F)c(=O)c(C(=O)O)c2n3C(C)S2)CC1 (centres unmarked) [prulifloxacin]
Hydrolysis by PON1 [7]: hydrolyze
Enzymatic hydrolysis by recombinant human CMBL [14]: not enzymatically hydrolyzed; also recorded: not hydrolyzed at all
